High-throughput results as filed in PubChem.
Shown are actives, neighbours in structure and some others; about 2.3% of the full set was active somewhere.
TAAR1 ag – agonists of human TAAR1; CHO RD-HGA16 TAAR1, Fluo-8 calcium fluorescence; vehicle wells 0%, saturating PEA agonist 100%; activation, % at 3 µM; Q96RJ0; actives 0.99% (n = 360,000); AID 624467;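 active means activation above the mean activation of all test compounds in the run plus 3 SD, cut at about 38% in these data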
Target sequence (Q96RJ0 whole entry, looked up): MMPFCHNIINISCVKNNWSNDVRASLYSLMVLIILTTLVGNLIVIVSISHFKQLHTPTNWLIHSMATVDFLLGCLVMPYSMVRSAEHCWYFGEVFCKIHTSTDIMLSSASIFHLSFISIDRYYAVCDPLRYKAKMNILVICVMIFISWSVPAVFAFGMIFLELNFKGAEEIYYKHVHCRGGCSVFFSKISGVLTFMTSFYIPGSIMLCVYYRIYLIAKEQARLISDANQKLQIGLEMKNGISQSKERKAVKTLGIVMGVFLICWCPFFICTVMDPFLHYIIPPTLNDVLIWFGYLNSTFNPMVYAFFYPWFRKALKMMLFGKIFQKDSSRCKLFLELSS
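test system = CHO RD-HGA16 cells carrying human TAAR1 plus Gα16 | schedule = 17-24 h seeding, 75 min 37 °C dye, 30 min RT | compound dosing = 3 µM single concentration | control set = DMSO and PEA EC100 | replicates = n 1 | signal = Fluo-8 fluorescence, 5 s baseline then 140 s kinetic read | measure = percent activation vs PEA EC100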
OXTR potentiator – potentiates the human oxytocin receptor response; activation, % at 3 µM; actives 0.061% (n = 320,000); P30559; CHO-OTR cells, Fluo-8 calcium fluorescence, potentiator mode; 0% = oxytocin EC15, 100% = EC100;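 active means activation above that plate's cutoff, the mean activation of tested compounds plus 3 SD, cut at about 6.6% in these data, passing the limit was not always enough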
Target sequence (P30559 whole entry, looked up): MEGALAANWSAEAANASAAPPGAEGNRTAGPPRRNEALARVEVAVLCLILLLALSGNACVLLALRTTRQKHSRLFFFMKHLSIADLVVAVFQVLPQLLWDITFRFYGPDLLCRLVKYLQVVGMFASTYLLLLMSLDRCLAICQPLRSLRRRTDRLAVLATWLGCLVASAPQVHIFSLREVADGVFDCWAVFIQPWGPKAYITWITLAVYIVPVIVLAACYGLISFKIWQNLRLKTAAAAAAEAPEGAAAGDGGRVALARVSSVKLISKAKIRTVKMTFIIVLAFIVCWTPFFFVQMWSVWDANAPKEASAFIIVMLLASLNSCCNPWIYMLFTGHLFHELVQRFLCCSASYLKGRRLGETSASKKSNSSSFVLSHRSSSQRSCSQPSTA
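assay system = CHO-OTR cells, human receptor | schedule = compound 6 min at room temperature before oxytocin, 100 s read | detection = Fluo-8 intracellular calcium fluorescence, ex 470-495, em 515-575 nm | evaluation = normalized max/min fluorescence ratio, % activation | control set = EC15 oxytocin alone as 0%, 75 nM oxytocin (EC100) as 100%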
TAAR1 antagonist – human TAAR1 antagonism | CHO RD-HGA16 TAAR1, Fluo-8 calcium fluorescence, antagonist | inhibition, % at 3 µM | actives 1.5% (n = 360,000) | AID 624466;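 active means inhibition above a per-plate cutoff, the mean inhibition of test compounds on that plate plus 3 SD, cut at about 49% in these data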
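Test system – hTAAR1-expressing CHO RD-HGA16 cells, Gα16-coupled · Also added – β-PEA at EC80 concentration, post-compound challenge · Compound – 3 µM, single point · Incubation – dye loading 75 min at 37 °C, then 30 min room temperature · Measured by – Fluo-8 intracellular calcium dye fluorescence, real-time kinetic reads · Benchmarks – vehicle and agonist controls · Replicates – singlicate, one well per test compound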
V1R ag counter – V1a receptor agonism, counter-screen for OXTR agonists. activation, % at 3 µM. actives 0.25% (n = 320,000). CHO-V1R cells, Fluo-8 calcium fluorescence, agonist mode; 0% DMSO, 100% 3 nM vasopressin;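 active means activation above the mean activation of all tested compounds plus 3 SD, per screening run, cut at about 20% in these data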;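 further: signal is peak over basal fluorescence ratio across a 100 second FLIPR read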
OXTR ag – human OXTR agonism. activation, % at 3 µM. actives 0.32% (n = 320,000). P30559. CHO-OTR cells, Fluo-8 calcium fluorescence; normalized: DMSO 0%, oxytocin 100%;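 active means activation above the mean of all tested compounds plus 3 SD, cutoff set per screening run, cut at about 20% in these data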;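 further: peak over basal fluorescence ratio from a 100 s FLIPR kinetic read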
TAAR1 ag confirm – human TAAR1 agonism, confirmed; shares compounds with TAAR1 ag; CHO RD-HGA16 TAAR1, Fluo-8 calcium fluorescence; scaled: DMSO 0%, maximal phenethylamine 100%; actives 82% (n = 2,400); activation, % at 3 µM;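 active means activation above a cutoff set at the run's mean compound activation plus 3 SD, cut at about 39% in these data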
Ga16 nonsel ag – counter-screen for TAAR1 agonists: nonselective agonists in parental cells. shares compounds with TAAR1 ag. CHO-Ga16 parental, Fluo-8 calcium fluorescence; normalized to maximal ATP response, DMSO zero. activation, % at 3 µM. actives 50% (n = 2,400);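 active means activation above the run cutoff, the mean activation over all tested wells plus 3 SD, cut at about 12% in these data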
TAAR1 desens – TAAR1 response desensitization, agonist counter-screen; inhibition, % at 3 µM; CHO RD-HGA16 hTAAR1, Fluo-8 calcium, beta-PEA response inhibition; AID 651951; actives 46% (n = 2,400); shares compounds with TAAR1 ag;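 active means inhibition above the run cutoff, the mean inhibition of all test compounds plus 3 SD, cut at about 49% in these data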;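 further: beta-PEA stimulus applied at its EC80; loss of beta-PEA calcium signal after compound pretreatment read as receptor desensitization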
Ga16 nonsel ant – nonselective Ga16 antagonism, counter-screen. AID 651952. shares compounds with TAAR1 ag. actives 39% (n = 2,400). CHO-Ga16 ATP-induced calcium, Fluo-8 fluorescence. inhibition, % at 3 µM;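 active means inhibition above the plate's mean compound inhibition plus 3 SD, computed per plate, cut at about 22% in these data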
Each line names hits and unclear results; the compound was inactive in the other large screens (follow-up assays come after a bar, where shown).

COc1cc(CCN=Cc2cccc(OC)c2O)c([N+](=O)[O-])cc1OC	none (no result: OXTR potentiator, V1R ag counter, OXTR ag)
COc1ccc(OC)c(S(=O)(=O)NC2CCCCC2)c1	none
COc1ccc(C(=O)Sc2ccc(Cl)cc2)cc1OC	none
O=C(OCC(=O)N(CCc1ccccc1)Cc1ccccc1)c1ccccc1O	none
CCN1C(=O)/C(=C/C=C2\N(CC)c3cc(S(=O)(=O)N(C)C)ccc3N2c2ccccc2)SC1=S	TAAR1 ag 62 | TAAR1 ag confirm 48 | Ga16 nonsel ag 56 | TAAR1 desens 72 | Ga16 nonsel ant 78
O=C1CC(c2ccccc2)CC(O)=C1C=NCCc1ccccc1 (stereo not given)	TAAR1 ag 67 | TAAR1 ag confirm 72 | Ga16 nonsel ag inactive | TAAR1 desens inactive | Ga16 nonsel ant inactive
Cc1ccc(CN(C(=O)Cc2cccs2)C(C(=O)NC2CCCC2)c2ccncc2)cc1 (stereo not given)	none
Cn1c(=O)cc(NCCc2ccccc2)[nH]c1=O	TAAR1 ag 69 | TAAR1 ag confirm 74 | Ga16 nonsel ag inactive | TAAR1 desens inactive | Ga16 nonsel ant inactive
COc1ccc(/C=C/c2cc[n+](C(=O)Cc3ccccc3)cc2)cc1	TAAR1 ag 47 | TAAR1 ag confirm 70 | Ga16 nonsel ag inactive | TAAR1 desens inactive | Ga16 nonsel ant inactive
COc1cc(C)ccc1OCC(=O)OCC(=O)c1[nH]c(C)c(C(C)=O)c1C	none
CCCCCCCCN1C(=O)[C@H](CC(=O)NCCc2ccccc2OC)C[C@@]2(C(=O)OCC)CCCC=C12	TAAR1 ag 56 (no result: OXTR potentiator, V1R ag counter, OXTR ag) | TAAR1 ag confirm 57 | Ga16 nonsel ag inactive | TAAR1 desens inactive | Ga16 nonsel ant inactive
COC(=O)C1=C(C)N(Cc2cccc(C(F)(F)F)c2)C(=NCc2ccc3c(c2)OCO3)NC1c1cccc(F)c1 (stereo not given)	TAAR1 ag 65.1, TAAR1 antagonist 58.0 (no result: OXTR potentiator, V1R ag counter, OXTR ag) | TAAR1 ag confirm 57.8 | Ga16 nonsel ag 19.6 | TAAR1 desens 67.9 | Ga16 nonsel ant 42.8
COc1ccc(NS(=O)(=O)c2ccc(NC(=O)C3CCCO3)cc2)cc1 (stereo not given)	none
CCOC(=O)[C@]12CCC=C1N(Cc1cccc3ccccc13)C(=O)[C@H](CC(=O)NCCc1ccccc1OC)C2	TAAR1 ag 55 (no result: OXTR potentiator, V1R ag counter, OXTR ag) | TAAR1 ag confirm 70 | Ga16 nonsel ag inactive | TAAR1 desens inactive | Ga16 nonsel ant inactive
CCN1CCN(CCNC(=O)c2ccc(/C=C3/Sc4ccccc4N(Cc4ccccc4C)C3=O)cc2)CC1	TAAR1 ag 60 (no result: OXTR potentiator, V1R ag counter, OXTR ag) | TAAR1 ag confirm 72 | Ga16 nonsel ag 46 | TAAR1 desens 65 | Ga16 nonsel ant 56
O=C(Nc1ccncc1)c1ccc(Cl)c(Cl)c1	TAAR1 ag 56 | TAAR1 ag confirm 42 | Ga16 nonsel ag 19 | TAAR1 desens inactive | Ga16 nonsel ant inactive
O=C(c1ccccc1)N1CCC(c2nc(-c3ccc(S(=O)(=O)NCC4CCCO4)cc3)no2)CC1 (stereo not given)	TAAR1 ag 43 | TAAR1 ag confirm inactive | Ga16 nonsel ag inactive | TAAR1 desens inactive | Ga16 nonsel ant 27
CN=c1scc(-c2cccs2)n1/N=C/c1ccc(O)c(O)c1O	TAAR1 ag 45 | TAAR1 ag confirm 56 | Ga16 nonsel ag 21 | TAAR1 desens inactive | Ga16 nonsel ant inactive
O=C(CN1CCNCC1)NCCSc1ccc(Cl)cc1	none
Cc1ccc(Oc2ccc(Oc3ccc(C)cc3)nn2)cc1	TAAR1 ag 66, TAAR1 antagonist 68 | TAAR1 ag confirm inactive | Ga16 nonsel ag 17 | TAAR1 desens inactive | Ga16 nonsel ant inactive
Cn1c(=O)c2[nH]c(Nc3ccccc3)nc2n(C)c1=O	TAAR1 ag 74 | TAAR1 ag confirm 71 | Ga16 nonsel ag inactive | TAAR1 desens 61 | Ga16 nonsel ant inactive
O=C(Cc1ccccc1)Nc1cccc(S(=O)(=O)N2CCCCCC2)c1	none
C=CCOc1ccc(CN(C)C(=O)c2ccc(CNS(=O)(=O)c3ccc(C)c(C)c3)cc2)cc1	none
Cc1noc(C)c1COC(=O)c1cccc(S(=O)(=O)N2CCOCC2)c1	TAAR1 ag 48 | TAAR1 ag confirm inactive | Ga16 nonsel ag inactive | TAAR1 desens inactive | Ga16 nonsel ant inactive
Cc1ccccc1-n1c(SCC(=O)N2CCN(c3ccccn3)CC2)nnc1N1CCOCC1	none
Oc1ccc(/C=N/N2CCN(Cc3ccccc3)CC2)cc1	none
CN(C)CCSc1nnc2[nH]c3ccccc3c2n1	TAAR1 ag 44 | TAAR1 ag confirm 83 | Ga16 nonsel ag inactive | TAAR1 desens inactive | Ga16 nonsel ant inactive
Fc1ccc(N2CCN(C(c3cccs3)c3nnnn3CCc3ccccc3)CC2)cc1 (stereo not given)	none
COc1ccc(C(=O)NC(=S)NNC(=O)c2ccc3ccccc3n2)cc1	TAAR1 ag 51 | TAAR1 ag confirm 89 | Ga16 nonsel ag 69 | TAAR1 desens inactive | Ga16 nonsel ant 37
COc1ccc(N2CCN(C(=O)C(C)(C)Oc3ccc(Cl)cc3)CC2)cc1	none
Cc1cc(C)c(NC(=O)Nc2ccccc2)c(Cl)c1	none
COc1ccc(OC)c(C(c2nnnn2C2CCCC2)N2CCN(c3ccc(F)cc3)CC2)c1 (stereo not given)	none
CC1Nc2ncnc(N3CCOCC3)c2N(Cc2ccccc2)C1=O (stereo not given)	none
C/C(=N\NC(=O)c1nnn(-c2nonc2N)c1-c1ccc2c(c1)OCO2)c1ccccc1	TAAR1 ag 60 | TAAR1 ag confirm 96 | Ga16 nonsel ag 46 | TAAR1 desens inactive | Ga16 nonsel ant inactive
Cc1[nH]c(C)c(S(=O)(=O)NCCc2ccccc2)c1C(=O)N1CCCCC1	TAAR1 ag 52.9 | TAAR1 ag confirm inactive | Ga16 nonsel ag inactive | TAAR1 desens inactive | Ga16 nonsel ant inactive
O=C(O)/C=C/C(=O)NCc1csc2ccccc12	none (no result: TAAR1 ag, TAAR1 antagonist) | Ga16 nonsel ag inactive | Ga16 nonsel ant inactive
Cc1ccc(NC(=O)COC(=O)c2ccc3c(c2)C(=O)N(CCc2ccccc2)C3=O)c(C)c1	TAAR1 ag 77 | TAAR1 ag confirm 64 | Ga16 nonsel ag inactive | TAAR1 desens inactive | Ga16 nonsel ant inactive
Cc1ccc2nc(-c3ccccc3)cc(C(=O)NCCCn3ccnc3)c2c1	none
COc1ccc(-c2cc(-c3cccnc3)c(C#N)c(N)n2)cc1	TAAR1 ag 46 | TAAR1 ag confirm inactive | Ga16 nonsel ag inactive | TAAR1 desens inactive | Ga16 nonsel ant 22
Cc1ccc(C(=O)Nc2cccc(-c3cnc4ccccc4n3)c2)cc1	none
Cn1c(CN2CCCC2)nc2cc(NS(=O)(=O)c3ccc(Cl)cc3)ccc21	TAAR1 ag 69 | TAAR1 ag confirm 93 | Ga16 nonsel ag 30 | TAAR1 desens inactive | Ga16 nonsel ant inactive
